Assay results from PubChem BioAssay.
Results filed as inconclusive are left out.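 Rule for the calls, unless noted: active = RAM network inhibition above 8.4% in each of two replicates, 3 SD over the compound average; inconclusive = above 8.4% inhibition in only one replicate; inactive = 8.4% inhibition or less in each replicate.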

How the values were obtained:
[1] = S. cerevisiae growth inhibition in permissive medium (OD615), pilot counter-assay for S. cerevisiae lifespan shortening project, permissive growth control (AID 705;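 active = growth inhibition above 25% in both replicates, a cutoff set 3 SD above the mean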); details: OD615, 24 h, at 10 µM, active compounds read high
Summary of the method: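 Test system: Saccharomyces cerevisiae strain carrying genetically modified DeaD replicative-lifespan system; buffer or medium: SC raffinose/galactose permissive medium; dosing: one dose 10 µM, DMSO 0.25% final; times: 24 h exposure, 30 °C; measured by: OD at 615 nm; read-out basis: growth inhibition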

[2] = S. cerevisiae growth inhibition in restrictive medium, OD615, pilot screen, restrictive growth control, yeast lifespan reduction project (AID 706;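 active = growth inhibition above a set limit, 3 SD over mean compound inhibition, in both replicates, cut at about 43% in these data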;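 note: modified DeaD lifespan yeast strain shifted to restrictive glucose medium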); details: OD615, 48 h, at 10 µM, active compounds read high
Summary of the method: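 material = engineered S. cerevisiae DeaD strain | buffer or medium = glucose-based CSMM-D restrictive medium | dosing = one concentration, 10 µM final, 0.25% DMSO | schedule = 4 h pre-growth plus 48 h compound exposure, 30 °C | detection = OD615 absorbance reading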

[3] = doxorubicin toxicity protection in MRP-1 cells – H69AR cells, CellTiter-Glo, duplicate, MRP-1 activator project, pilot screen (AID 807;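 active = viability increase at or above a cutoff of the median across tested compounds plus 3 SD, cut at about 8.5% in these data, passing the limit was not always enough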;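 note: compound pretreatment 18-22 h then 72 h combined with doxorubicin; 0% = doxorubicin alone and 100% = vehicle without doxorubicin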); details: H69AR viability with doxorubicin, CellTiter-Glo luminescence; at 10 µM; active compounds read high
[4] = viability of HCT116 without oncogenic beta-catenin – human colon tumor cells, pilot screen (AID 823;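 active = cell viability at or below a set limit in both duplicate runs, the limit being the all-compound median minus 4 SD, cut at about 23% in these data, passing the limit was not always enough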;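 note: 0% = wells killed by 20 µM Hyamine and 100% = untreated DMSO cell wells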); details: HCT116 beta-catenin knockout viability, CellTiter-Glo, 60 h; at 10 µM; active compounds read low
[5] = viability of PTEN-null HCT116 cells – cell-based, HCT116 clonal line, CellTiter-Glo, pilot screen (AID 824;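 active = viability at or below 27.92% in each of two runs, the all-compound median minus 4 SD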;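 note: 0% = 20 µM Hyamine control and 100% = vehicle cell control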); details: HCT116 PTEN-deleted viability, 60 h, at 10 µM, active compounds read low
[6] = RAM pathway blockade in budding yeast – dse1pr::URA3 reporter, 5-FOA selection, pilot screen (AID 869;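 active = inhibition over a set limit, the all-compound mean plus 3 SD, in both replicate runs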;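 note: 0% = DMSO wells with no growth and 100% = 10 µM 1-NA-PP1 with full growth; RAM network block rescues cells from 5-FOA so hits raise OD615 growth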); details: S. cerevisiae dse1pr::URA3 5-FOA growth, OD615, 2 d; at 10 µM; active compounds read high; strain carries analog-sensitive mutant Cbk1 kinase
[7] = RAM signaling pathway blockade in yeast – S. cerevisiae, Pdr1DBD-CYC8 efflux-inhibited sensitized strain, primary screen (AID 1298);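 note: 0% = DMSO untreated cells without growth and 100% = 10 µM 1-NA-PP1 full growth; higher means more yeast growth rescued from 5-FOA killing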; details: S. cerevisiae cbk1-as DSE1-URA3 strain, 5-FOA growth OD615, 2 d; at 50 µM; active compounds read high

COc1ccc(CNC(=O)c2cc3c(C)nc4ccccc4c3o2)c(OC)c1
inactive: growth inhibition [1] -10.6% | growth inhibition [2] -12.2% | viability increase [3] -0.17% | viability [4] 74% | viability [5] 75.2% | inhibition [6] 1.66% | RAM network inhibition [7] 6.46%

CC1=C(C(=O)OC(C)C)C(c2c(O)ccc3ccccc23)NC(=O)N1 (stereo unspecified)
inactive: growth inhibition [1] 2.06% | growth inhibition [2] -6.33% | viability increase [3] -3.16% | viability [4] 93.9% | viability [5] 90.7% | inhibition [6] 1.88% | RAM network inhibition [7] 2.42%

N#C/C(=C1/CCCCCN1)c1nnc2n1CCCCC2
inactive: growth inhibition [1] -8.48% | growth inhibition [2] 2.4% | viability increase [3] -1.1% | viability [4] 102% | viability [5] 101% | inhibition [6] 0.985% | RAM network inhibition [7] 3.24%

CCOc1ccc(C2CC(=O)NC(SC)=C2C#N)cc1 (stereo unspecified)
inactive: growth inhibition [1] -15.8% | growth inhibition [2] -15.5% | viability increase [3] -2.65% | viability [4] 104% | viability [5] 94.9% | inhibition [6] 0.595% | RAM network inhibition [7] 6.38%

CCCn1c2ccccc2c2cc(C(=O)O)ccc21
inactive: growth inhibition [1] -20.7% | growth inhibition [2] -6% | viability increase [3] -3.03% | viability [4] 106% | viability [5] 93.5% | inhibition [6] 1.95% | RAM network inhibition [7] 2.82%

COCCOC(=O)C1=C(C)NC2=C(C(=O)CC(C)(C)C2)C1c1ccc(N(C)C)cc1 (stereo unspecified)
inactive: growth inhibition [1] -16.1% | growth inhibition [2] -21.2% | viability increase [3] -0.49% | viability [4] 97.4% | viability [5] 98.3% | inhibition [6] -0.03% | RAM network inhibition [7] 3.6%

COc1ccc(Cl)cc1S(=O)(=O)N1CCN=C1C
inactive: growth inhibition [1] 1.52% | growth inhibition [2] -3.21% | viability increase [3] -2.75% | viability [4] 90.8% | viability [5] 90% | inhibition [6] 0.03% | RAM network inhibition [7] 7.99%

COC(=O)c1ccc(NS(=O)(=O)c2ccc3c(c2)oc(=O)n3C)cc1
inactive: growth inhibition [1] -4.12% | growth inhibition [2] -3.33% | viability increase [3] 1.49% | viability [4] 103% | viability [5] 96.4% | inhibition [6] 0.69% | RAM network inhibition [7] 7.21%

COc1ccc(NC(=O)C(c2ccccc2)N(C)C(=O)c2cnccn2)cc1 (stereo unspecified)
inactive: growth inhibition [1] -4.62% | growth inhibition [2] -12.6% | viability increase [3] -1.52% | viability [4] 99.2% | viability [5] 90.8% | inhibition [6] 0.88% | RAM network inhibition [7] 0.05%

CN1CCN(Cc2c(O)ccc3occ(C(=O)c4ccccc4)c23)CC1
inactive: growth inhibition [1] -13% | growth inhibition [2] -16.2% | viability increase [3] -4% | viability [4] 73% | viability [5] 79% | inhibition [6] 1.56% | RAM network inhibition [7] 7.8%

O=C1c2ccccc2C(=O)N1CSc1ncccn1
inactive: growth inhibition [1] 0.27% | growth inhibition [2] -7.91% | viability increase [3] -3.86% | viability [4] 87.4% | viability [5] 89.7% | inhibition [6] 1.09% | RAM network inhibition [7] 2.25%

COc1ccc(C2CC(c3ccc(Cl)cc3)n3nc(N)nc3N2)cc1 (stereo unspecified)
inactive: growth inhibition [1] -5.72% | growth inhibition [2] 10.7% | viability increase [3] 2.46% | viability [4] 100% | viability [5] 95.1% | inhibition [6] 3.23% | RAM network inhibition [7] 4.44%

O=C(Nc1cccc(F)c1)c1ccc(S(=O)(=O)N2CCOCC2)cc1
inactive: growth inhibition [1] -17% | growth inhibition [2] -7.46% | viability increase [3] -2.24% | viability [4] 98.3% | viability [5] 99.6% | inhibition [6] 1.13% | RAM network inhibition [7] -1.21%

Cc1ccc(S(=O)(=O)N2CCCC2C(=O)Nc2nc3ccccc3s2)cc1 (stereo unspecified)
inactive: growth inhibition [1] -4.55% | growth inhibition [2] -5.41% | viability increase [3] -3.97% | viability [4] 79.7% | viability [5] 80.7% | inhibition [6] 2.12% | RAM network inhibition [7] 4.05%

CCC(Sc1ccc2nnc(-c3cccnc3)n2n1)C(=O)O (stereo unspecified)
inactive: growth inhibition [1] -18.7% | growth inhibition [2] -14.8% | viability increase [3] -0.8% | viability [4] 100% | viability [5] 95.8% | inhibition [6] 2.44% | RAM network inhibition [7] 6.69%

NC(=O)CN1CCN(C(=O)NC2CCCCC2)CC1
inactive: growth inhibition [1] -18.1% | growth inhibition [2] -12.7% | viability increase [3] 0.06% | viability [4] 96% | viability [5] 97.9% | inhibition [6] 2.7% | RAM network inhibition [7] 2.11%

CCSc1nnc(Cn2c(=O)sc3ccccc32)n1C
inactive: growth inhibition [1] -8.03% | growth inhibition [2] 5.23% | viability increase [3] -0.33% | viability [4] 95.7% | viability [5] 96.2% | inhibition [6] 0.71% | RAM network inhibition [7] -0.45%

C=CCn1c(SCC(=O)NCc2ccco2)nc2sc3c(c2c1=O)CCC3
inactive: growth inhibition [1] -1.65% | growth inhibition [2] 0.995% | viability increase [3] -4.9% | viability [4] 98.6% | viability [5] 92.6% | inhibition [6] 2.48% | RAM network inhibition [7] 1.5%
